From ChEMBL document CHEMBL1629526, “4-[1-(Substituted aryl/alkyl carbonyl)-benzoimidazol-2-yl]-benzenesulfonic acids: synthesis, antimicrobial activity, QSAR studies, and antiviral evaluation” (Eur J Med Chem, 2010)
Converted amounts (≈) assume the structure as drawn.

Columns and labels:
[1] = (§1) Cytotoxicity against human HeLa cells assessed as cell viability by MTS assay; type: cell-based; details: HeLa cells
In short: (§2)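 Uninfected cultures were run in parallel with the antiviral assays. Viability was read by colorimetric formazan MTS assay.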

Coxsackievirus B4 [2] = experiment: Antiviral activity against coxsackievirus B4 infected in human HeLa cells assessed as inhibition of virus induced cytopathicity after 2 to 4 days by MTS assay; type: functional, organism-based; details: Enterovirus B
[3] = test system: Respiratory syncytial virus; experiment: Antiviral activity against Respiratory syncytial virus infected in human HeLa cells assessed as inhibition of virus induced cytopathicity after 2 to 4 days by MTS assay; type: functional, organism-based
[4] = Cytotoxicity against african green monkey Vero cells assessed as altered cell morphology; type: cell-based; details: chlorocebus sabaeus
In short: (§3)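 Uninfected cell cultures run alongside the antiviral assays, exposed to serial compound dilutions and incubated at 37 °C for 2–4 days. Toxicity was scored microscopically and reported as the minimum cytotoxic concentration (MCC), the lowest concentration causing a detectable change in normal cell morphology.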

[5] = Cytotoxicity against human HeLa cells assessed as altered cell morphology; type: cell-based; in short: as §3
[6] = test system: Vesicular stomatitis virus; experiment: Antiviral activity against Vesicular stomatitis virus infected in human HeLa cells assessed as inhibition of virus induced cytopathicity after 2 to 4 days by MTS assay; type: functional, organism-based
HeLa = experiment: as §1; type: cell-based; details: hela; in short: as §2
Sindbis virus = experiment: Antiviral activity against Sindbis virus infected in african green monkey Vero cells assessed as inhibition of virus induced cytopathicity after 2 to 4 days by MTS assay; type: functional, organism-based
MDCK = experiment: Cytotoxicity against MDCK cells assessed as cell viability by MTS assay; type: cell-based, Canis lupus familiaris; details: dog, mdck; in short: as §2
[7] = test system: Vesicular stomatitis virus; experiment: Antiviral activity against Vesicular stomatitis virus infected in human HeLa cells assessed as inhibition of virus induced cytopathicity by visual scoring of CPE; type: functional, organism-based
Escherichia coli = experiment: Antimicrobial activity against Escherichia coli after 24 hrs by tube dilution method; type: functional
Human alphaherpesvirus 1 [8] = experiment: Antiviral activity against thymidine kinase deficient acyclovir-resistant Herpes simplex virus 1 KOS infected in HEL cells assessed as inhibition of virus induced cytopathicity after 2 to 4 days by MTS assay; type: functional, organism-based; details: Human alphaherpesvirus 1, KOS
Influenza A virus [9] = experiment: Antiviral activity against Influenza A H1N1 virus subtype infected in MDCK cells assessed as inhibition of virus induced cytopathicity by visual scoring of CPE; type: functional, organism-based
Coxsackievirus B4 [10] = experiment: Antiviral activity against coxsackievirus B4 infected in human HeLa cells assessed as inhibition of virus induced cytopathicity by visual scoring of CPE; type: functional, organism-based; details: Enterovirus B
Candida albicans = experiment: Antimicrobial activity against Candida albicans after 48 hrs by tube dilution method; type: functional
Bacillus subtilis = experiment: Antimicrobial activity against Bacillus subtilis after 24 hrs by tube dilution method; type: functional
In short: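 Serial dilutions in double-strength nutrient broth (I.P.) with ciprofloxacin as reference, tube dilution, incubated 37 °C for 24 h. MIC is the lowest concentration that inhibited growth.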

[11] = Cytotoxicity against human HEL cells assessed as altered cell morphology; type: cell-based; in short: as §3
[12] = test system: Vesicular stomatitis virus; experiment: Antiviral activity against Vesicular stomatitis virus infected in HEL cells assessed as inhibition of virus induced cytopathicity after 2 to 4 days by MTS assay; type: functional, organism-based
Human respirovirus 3 = experiment: Antiviral activity against parainfluenza-3 virus infected in african green monkey Vero cells assessed as inhibition of virus induced cytopathicity after 2 to 4 days by MTS assay; type: functional, organism-based; details: Human respirovirus 3, Vero
[13] = Cytotoxicity against cat CRFK cells assessed as cell viability by MTS assay; type: cell-based, Felis catus; details: crfk; in short: as §2
[14] = test system: Mammalian orthoreovirus 1; experiment: Antiviral activity against Reovirus 1 virus infected in african green monkey Vero cells assessed as inhibition of virus induced cytopathicity after 2 to 4 days by MTS assay; type: functional, organism-based; details: Mammalian orthoreovirus 1, Vero
Aspergillus niger = experiment: Antimicrobial activity against Aspergillus niger after 7 days by tube dilution method; type: functional; details: 168 h
Influenza B virus [15] = experiment: Antiviral activity against Influenza B virus infected in MDCK cells assessed as inhibition of virus induced cytopathicity after 2 to 4 days by MTS assay; type: functional, organism-based
Staphylococcus aureus = experiment: Antimicrobial activity against Staphylococcus aureus after 24 hrs by tube dilution method; type: functional
Punta Toro virus = experiment: Antiviral activity against Punta Toro virus infected in african green monkey Vero cells assessed as inhibition of virus induced cytopathicity after 2 to 4 days by MTS assay; type: functional, organism-based
Human alphaherpesvirus 2 = experiment: Antiviral activity against Herpes simplex virus 2 G infected in HEL cells assessed as inhibition of virus induced cytopathicity after 2 to 4 days by MTS assay; type: functional, organism-based; details: Human alphaherpesvirus 2, strain G
[16] = test system: Respiratory syncytial virus; experiment: Antiviral activity against Respiratory syncytial virus infected in human HeLa cells assessed as inhibition of virus induced cytopathicity by visual scoring of CPE; type: functional, organism-based
Feline coronavirus = experiment: Antiviral activity against Feline coronavirus infected in cat CRFK cells assessed as inhibition of virus induced cytopathicity after 2 to 4 days by MTS assay; type: functional, organism-based; details: Alphacoronavirus 1, CRFK
Vaccinia virus = experiment: Antiviral activity against Vaccinia virus infected in HEL cells assessed as inhibition of virus induced cytopathicity after 2 to 4 days by MTS assay; type: functional, organism-based; details: Orthopoxvirus vaccinia
Influenza A virus [17] = experiment: Antiviral activity against Influenza A H3N2 virus subtype infected in MDCK cells assessed as inhibition of virus induced cytopathicity after 2 to 4 days by MTS assay; type: functional, organism-based
Human alphaherpesvirus 1 [18] = experiment: Antiviral activity against Herpes simplex virus 1 KOS infected in HEL cells assessed as inhibition of virus induced cytopathicity after 2 to 4 days by MTS assay; type: functional, organism-based; details: Human alphaherpesvirus 1, KOS
Influenza A virus [19] = experiment: Antiviral activity against Influenza A H3N2 virus subtype infected in MDCK cells assessed as inhibition of virus induced cytopathicity by visual scoring of CPE; type: functional, organism-based
Felid alphaherpesvirus 1 = experiment: Antiviral activity against Feline herpesvirus 1 infected in cat CRFK cells assessed as inhibition of virus induced cytopathicity after 2 to 4 days by MTS assay; type: functional, organism-based; details: Felid alphaherpesvirus 1, CRFK
[20] = Cytotoxicity against MDCK cells assessed as altered cell morphology; type: cell-based, Canis lupus familiaris; details: dog; in short: as §3
Coxsackievirus B4 [21] = experiment: Antiviral activity against Coxsackie virus B4 infected in african green monkey Vero cells assessed as inhibition of virus induced cytopathicity after 2 to 4 days by MTS assay; type: functional, organism-based; details: Enterovirus B
Influenza A virus [22] = experiment: Antiviral activity against Influenza A H1N1 virus subtype infected in MDCK cells assessed as inhibition of virus induced cytopathicity after 2 to 4 days by MTS assay; type: functional, organism-based
Influenza B virus [23] = experiment: Antiviral activity against Influenza B virus infected in MDCK cells assessed as inhibition of virus induced cytopathicity by visual scoring of CPE; type: functional, organism-based

SMILES	EC50 (Coxsackievirus B4 [2]) [µg/mL]	EC50 [3] [µg/mL]	MCC [4] [µg/mL]	MCC [5] [µg/mL]	EC50 [6] [µg/mL]	CC50 (HeLa) [µg/mL]	EC50 (Sindbis virus) [µg/mL]	CC50 (MDCK) [µg/mL]	EC50 [7] [µg/mL]	MBC (Escherichia coli) [µg/mL]	EC50 (Human alphaherpesvirus 1 [8]) [µg/mL]	EC50 (Influenza A virus [9]) [µg/mL]	EC50 (Coxsackievirus B4 [10]) [µg/mL]	MFC (Candida albicans) [µg/mL]	MBC (Bacillus subtilis) [µg/mL]	MCC [11] [µg/mL]	EC50 [12] [µg/mL]	EC50 (Human respirovirus 3) [µg/mL]	CC50 [13] [µg/mL]	EC50 [14] [µg/mL]	other results
Nc1ncnc2c1ncn2C[C@H](O)CO [(S)-DHPA]	> 250	> 250	> 250	> 250	> 250																CC50 [1]: > 250 µg/mL
Nc1ccc(C(=O)n2c(-c3ccc(S(=O)(=O)O)cc3)nc3ccccc32)cc1	> 100	> 100	> 100	> 100	> 100	> 100	> 100	46.8 (≈ 119 µM)	> 100	25 (≈ 63.5 µM)	> 100	> 4	> 100	> 50	> 50	> 100	> 100	> 100	> 100	> 100	MFC (Aspergillus niger): > 50 µg/mL; EC50 (Influenza B virus [15]): > 4 µg/mL; MBC (Staphylococcus aureus): 12.5 µg/mL (≈ 31.8 µM); EC50 (Punta Toro virus): > 100 µg/mL; EC50 (Human alphaherpesvirus 2): > 100 µg/mL; EC50 [16]: > 100 µg/mL; EC50 (Feline coronavirus): > 100 µg/mL; EC50 (Vaccinia virus): > 100 µg/mL; EC50 (Influenza A virus [17]): > 4 µg/mL; EC50 (Human alphaherpesvirus 1 [18]): > 100 µg/mL; EC50 (Influenza A virus [19]): > 4 µg/mL; EC50 (Felid alphaherpesvirus 1): > 100 µg/mL; MCC [20]: 20 µg/mL; EC50 (Coxsackievirus B4 [21]): > 100 µg/mL; EC50 (Influenza A virus [22]): > 4 µg/mL; EC50 (Influenza B virus [23]): > 4 µg/mL
O=C(c1ccc(O)cc1O)n1c(-c2ccc(S(=O)(=O)O)cc2)nc2ccccc21	> 100	> 100	> 100	> 100	> 100	> 100	> 100	54 (≈ 132 µM)	> 100	1.56 (≈ 3.8 µM)	> 20	> 4	> 100	12.5 (≈ 30.5 µM)	25 (≈ 60.9 µM)	100	> 20	> 100	> 100	> 100	MFC (Aspergillus niger): > 50 µg/mL; EC50 (Influenza B virus [15]): > 4 µg/mL; MBC (Staphylococcus aureus): 12.5 µg/mL (≈ 30.5 µM); EC50 (Punta Toro virus): > 100 µg/mL; EC50 (Human alphaherpesvirus 2): > 20 µg/mL; EC50 [16]: > 100 µg/mL; EC50 (Feline coronavirus): > 100 µg/mL; EC50 (Vaccinia virus): > 20 µg/mL; EC50 (Influenza A virus [17]): > 4 µg/mL; EC50 (Human alphaherpesvirus 1 [18]): > 20 µg/mL; EC50 (Influenza A virus [19]): > 4 µg/mL; EC50 (Felid alphaherpesvirus 1): > 100 µg/mL; MCC [20]: 20 µg/mL; EC50 (Coxsackievirus B4 [21]): > 100 µg/mL; EC50 (Influenza A virus [22]): > 4 µg/mL; EC50 (Influenza B virus [23]): > 4 µg/mL
